In one test the test system is estrogen receptors. Conditions: cited from earlier work.
A further test deals with T1, hSphK2 (Homo sapiens, UniProt Q9NRA0).
T1 sequence (Q9NRA0 1-618 isoform Q9NRA0-2): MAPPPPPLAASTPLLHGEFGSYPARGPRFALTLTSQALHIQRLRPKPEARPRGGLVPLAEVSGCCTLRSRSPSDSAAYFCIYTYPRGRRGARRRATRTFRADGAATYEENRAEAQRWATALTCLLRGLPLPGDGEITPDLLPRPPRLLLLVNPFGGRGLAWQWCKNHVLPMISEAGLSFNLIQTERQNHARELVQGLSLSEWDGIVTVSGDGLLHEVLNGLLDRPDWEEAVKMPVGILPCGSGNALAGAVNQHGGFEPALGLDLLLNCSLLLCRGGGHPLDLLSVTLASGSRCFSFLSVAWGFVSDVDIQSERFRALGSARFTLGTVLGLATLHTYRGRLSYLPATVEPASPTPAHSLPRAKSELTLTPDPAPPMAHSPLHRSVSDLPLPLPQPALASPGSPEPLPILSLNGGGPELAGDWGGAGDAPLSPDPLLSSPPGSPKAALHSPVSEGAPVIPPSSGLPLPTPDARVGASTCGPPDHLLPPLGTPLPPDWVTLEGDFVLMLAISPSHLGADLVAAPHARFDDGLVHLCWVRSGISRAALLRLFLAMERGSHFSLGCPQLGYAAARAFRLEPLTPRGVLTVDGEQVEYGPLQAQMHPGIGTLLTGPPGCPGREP
Format: biochemical.

For a further test, the system named is SphK2 in U937 cells. The test is described as follows: FTY720-P levels in U937 cells. Format: cell-based, human. Particulars: 1 μM FTY720 and 14c at 30–1000 nM, Figure 5B, duplicate. The method, boiled down: (§1)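 U937 cells were grown in RPMI 1640 with 10% FBS, then moved to 0.5% FBS for 24 h. They were treated 2 h with test compound (30–1000 nM) plus 1 μM FTY720. Pellets (2–3 × 10^6 cells) were extracted in methanol/chloroform with deuterated internal standards and base-treated. S1P and FTY720-P were measured by LC-MS/MS, in duplicate.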

The next test concerns blood S1P. The test is described as follows: Blood S1P in C57BL/6 mice after a single intraperitoneal dose, LC-MS/MS. It is filed as in vivo. Particulars: for S1P levels in blood: 5 mg/kg single intraperitoneal injection. The method, boiled down:
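Male C57BL/6J mice in groups of four received 5 mg/kg test compound i.p. in 2% hydroxypropyl-β-cyclodextrin, and controls got an equal volume of vehicle. Blood was drawn at set times, with the earliest 1–2 min post-dose. Whole blood (10 μL) was extracted in methanol/chloroform with d7-S1P/d7-sphingosine internal standards (48 °C, 16 h), then treated with KOH/methanol. S1P was quantified by LC-MS/MS MRM (380.4 → 264.4).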

A further test deals with U937 cells. The test is described as follows: S1P levels in U937 cells by LC-MS/MS. It is filed as cell-based, human. Particulars: varying concentrations of 14c, 2 h, Figure 5A, duplicate. Summed up: as §1

“Also recorded” adds a separate entry of the source.

Regarding `O=C(NCc1ccncc1)C12CC3CC(C1)CC(c1ccc(Cl)cc1)(C3)C2` [compound 1], the “action at estrogen receptors” value in the test on estrogen receptors is “tamoxifen-mimetic”.
For `Cl.N=C(N)N1CCC[C@H]1c1nc(-c2ccc(CCC3CCCCC3)c(C(F)(F)F)c2)no1` [14c, (S)-2-(3-(4-(2-Cyclohexylethyl)-3-(trifluoromethyl)phenyl)-1,2,4-oxadiazol-5-yl)pyrrolidine-1-carboximidamide Hydrochloride], the “selectivity for SphK2 over SphK1” value on hSphK2 is around 200 fold. The “FTY720-P levels in U937 cells” value in the test with SphK2 in U937 cells is “concentration-dependent decrease”. Further, the “S1P levels in blood” value in the test with blood S1P (4 h post dosing) is on record as “doubling”; in the test with blood S1P (after 24 h) it was “returning close to baseline”. Besides, the “circulating (blood) S1P levels” value in the test on blood S1P (mice, 5 mg/kg, overall statement) was “sustained increase; also recorded: profound increases”. The “S1P levels in U937 cells” value in the test on U937 cells is on record as “dose-dependent decrease”.

These data come from paper PMC9585524 (ACS Bio & Med Chem Au, 2022).
